Measured values as given in ChEMBL document CHEMBL4020710, “Discovery and evaluation of the hybrid of bromophenol and saccharide as potent and selective protein tyrosine phosphatase 1B inhibitors” (Eur J Med Chem, 2017).
The source made the active and inactive calls. The calls are words filed in the database; no cut-off is given here.

Legend:
[1] = biological target: T1, Tyrosine-protein phosphatase non-receptor type 1 (Homo sapiens, UniProt P18031); assay: Inhibition of recombinant PTP1B (unknown origin) using p-NPP as substrate after 30 mins by UV-spectroscopic analysis
T1 sequence (P18031 whole entry): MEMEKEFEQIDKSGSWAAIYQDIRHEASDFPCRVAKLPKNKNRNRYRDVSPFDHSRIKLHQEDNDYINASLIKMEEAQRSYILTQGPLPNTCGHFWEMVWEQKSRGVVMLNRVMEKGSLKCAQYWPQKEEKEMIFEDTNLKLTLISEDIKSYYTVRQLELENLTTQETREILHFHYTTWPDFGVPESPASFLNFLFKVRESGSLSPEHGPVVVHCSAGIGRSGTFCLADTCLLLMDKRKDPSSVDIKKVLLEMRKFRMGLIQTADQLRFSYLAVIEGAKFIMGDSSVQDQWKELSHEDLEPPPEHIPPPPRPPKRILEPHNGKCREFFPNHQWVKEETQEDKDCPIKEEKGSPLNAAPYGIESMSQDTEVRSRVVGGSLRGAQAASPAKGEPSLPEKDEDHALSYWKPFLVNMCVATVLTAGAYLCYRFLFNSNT

C2C12 [2] = assay: Effect on total Akt in mouse C2C12 cells at 0.1 to 1 uM after 8 hrs by Western blot analysis; format: ADME, cell-based; details: c2c12, 8 h
[3] = biological target: T2, Tyrosine-protein phosphatase non-receptor type 1 (Homo sapiens) (UniProt P18031); assay: Binding affinity to human PTP1B (1 to 321 residues) at 50 uM by SPR assay
T2 sequence (whole entry): T1 sequence (P18031 whole entry)

C2C12 (Mus musculus) = assay: Drug absorption in mouse C2C12 myotubes assessed per million cells at 10 uM after 8 hrs by HPLC analysis; details: c2c12, 8 h
C2C12 [4] = assay: Effect on total IRbeta in mouse C2C12 cells at 0.1 to 1 uM after 8 hrs by Western blot analysis; format: ADME, cell-based; details: c2c12, 8 h
[5] = biological target: T3, Receptor-type tyrosine-protein phosphatase F (Homo sapiens, UniProt P10586); assay: Inhibition of PTPLAR (unknown origin)
[6] = biological target: T4, Tyrosine-protein phosphatase non-receptor type 1 (Mus musculus) (UniProt P35821); assay: Inhibition of PTP1B in mouse C2C12 cells assessed as increase in Akt phosphorylation at S473 residues in mouse C2C12 cells at 0.1 to 1 uM after 8 hrs by Western blot analysis; format: cell-based
T4 sequence (whole entry): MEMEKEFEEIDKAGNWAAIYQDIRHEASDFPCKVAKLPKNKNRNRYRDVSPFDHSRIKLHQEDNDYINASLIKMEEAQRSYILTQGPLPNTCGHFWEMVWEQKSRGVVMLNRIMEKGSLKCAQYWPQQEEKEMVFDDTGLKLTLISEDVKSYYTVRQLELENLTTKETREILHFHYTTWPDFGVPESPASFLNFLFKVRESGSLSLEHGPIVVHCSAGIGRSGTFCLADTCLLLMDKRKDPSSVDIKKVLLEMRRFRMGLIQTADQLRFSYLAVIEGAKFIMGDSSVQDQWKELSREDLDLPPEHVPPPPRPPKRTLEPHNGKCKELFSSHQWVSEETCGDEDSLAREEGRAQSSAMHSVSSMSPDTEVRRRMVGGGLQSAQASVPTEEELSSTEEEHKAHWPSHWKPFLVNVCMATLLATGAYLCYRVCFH

[7] = biological target: T4, Tyrosine-protein phosphatase non-receptor type 1 (Mus musculus); assay: Inhibition of PTP1B in mouse C2C12 cells assessed as increase in IRbeta phosphorylation at Y1146 residues in mouse C2C12 cells at 0.1 to 1 uM after 8 hrs by Western blot analysis; format: cell-based
[8] = biological target: T4, Tyrosine-protein phosphatase non-receptor type 1 (Mus musculus); assay: Inhibition of PTP1B in mouse C2C12 cells assessed as increase in IRS1 phosphorylation at Y632 residues at 0.25 to 1 uM after 8 hrs by Western blot analysis; format: cell-based
[9] = Drug uptake in mouse C2C12 cells at 10 uM after 8 hrs by HPLC analysis; format: ADME, cell-based; details: c2c12, 8 h
Procedure, shortened: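 C2C12 myotubes were exposed to 10 μM for 8 h, with DMSO-treated cells as the control. The medium was then removed and the cells disrupted. An equal amount of internal standard was added, cell debris was removed by filtration, and intracellular compound was quantified by HPLC.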

[10] = biological target: T5, Tyrosine-protein phosphatase non-receptor type 11 (Homo sapiens, UniProt Q06124); assay: Inhibition of SHP2 (unknown origin)
T5 sequence (Q06124 whole entry): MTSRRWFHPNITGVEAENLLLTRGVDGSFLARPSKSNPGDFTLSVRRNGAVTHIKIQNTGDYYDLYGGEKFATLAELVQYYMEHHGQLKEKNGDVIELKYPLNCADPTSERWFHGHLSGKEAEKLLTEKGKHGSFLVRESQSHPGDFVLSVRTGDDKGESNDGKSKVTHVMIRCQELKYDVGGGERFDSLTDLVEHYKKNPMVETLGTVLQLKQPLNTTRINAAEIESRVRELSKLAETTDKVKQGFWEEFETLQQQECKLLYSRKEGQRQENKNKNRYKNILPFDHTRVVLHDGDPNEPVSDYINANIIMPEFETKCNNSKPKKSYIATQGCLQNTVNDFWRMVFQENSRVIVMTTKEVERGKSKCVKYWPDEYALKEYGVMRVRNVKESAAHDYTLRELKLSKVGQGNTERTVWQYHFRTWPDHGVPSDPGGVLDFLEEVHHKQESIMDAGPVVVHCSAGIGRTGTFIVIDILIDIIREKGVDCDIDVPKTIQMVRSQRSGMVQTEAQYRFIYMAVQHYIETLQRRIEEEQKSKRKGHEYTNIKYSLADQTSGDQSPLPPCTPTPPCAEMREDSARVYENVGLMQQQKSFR

[11] = biological target: T2, Tyrosine-protein phosphatase non-receptor type 1 (Homo sapiens); assay: Inhibition of recombinant PTP1B (unknown origin) at 10 uM using p-NPP as substrate after 30 mins by UV-spectroscopic analysis
[12] = biological target: T3, Receptor-type tyrosine-protein phosphatase F; assay: Inhibition of PTPLAR (unknown origin) at 20 ug/ml
Homo sapiens = species on record: Homo sapiens; assay: Selectivity ratio of IC50 for TCPTP (unknown origin) to IC50 for recombinant PTP1B (unknown origin)
[13] = biological target: T2, Tyrosine-protein phosphatase non-receptor type 1 (Homo sapiens); assay: Competitive inhibition of PTP1B (unknown origin) using p-NPP as substrate after 30 mins by Lineweaver-Burk plot analysis
[14] = biological target: T6, Tyrosine-protein phosphatase non-receptor type 2 (Homo sapiens, UniProt P17706); assay: Inhibition of TCPTP (unknown origin)
T6 sequence (P17706 whole entry): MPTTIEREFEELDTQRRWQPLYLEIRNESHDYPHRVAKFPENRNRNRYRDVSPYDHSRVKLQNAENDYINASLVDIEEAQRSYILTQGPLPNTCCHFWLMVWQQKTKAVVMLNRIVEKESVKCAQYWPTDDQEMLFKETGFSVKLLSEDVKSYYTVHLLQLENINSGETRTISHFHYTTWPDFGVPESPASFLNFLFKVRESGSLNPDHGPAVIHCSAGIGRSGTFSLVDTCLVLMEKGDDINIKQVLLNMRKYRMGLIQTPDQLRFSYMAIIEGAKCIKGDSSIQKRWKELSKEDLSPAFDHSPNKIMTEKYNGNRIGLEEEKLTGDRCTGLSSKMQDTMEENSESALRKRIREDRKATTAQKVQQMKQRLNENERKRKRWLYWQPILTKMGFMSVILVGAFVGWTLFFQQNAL

T3 sequence (P10586 whole entry): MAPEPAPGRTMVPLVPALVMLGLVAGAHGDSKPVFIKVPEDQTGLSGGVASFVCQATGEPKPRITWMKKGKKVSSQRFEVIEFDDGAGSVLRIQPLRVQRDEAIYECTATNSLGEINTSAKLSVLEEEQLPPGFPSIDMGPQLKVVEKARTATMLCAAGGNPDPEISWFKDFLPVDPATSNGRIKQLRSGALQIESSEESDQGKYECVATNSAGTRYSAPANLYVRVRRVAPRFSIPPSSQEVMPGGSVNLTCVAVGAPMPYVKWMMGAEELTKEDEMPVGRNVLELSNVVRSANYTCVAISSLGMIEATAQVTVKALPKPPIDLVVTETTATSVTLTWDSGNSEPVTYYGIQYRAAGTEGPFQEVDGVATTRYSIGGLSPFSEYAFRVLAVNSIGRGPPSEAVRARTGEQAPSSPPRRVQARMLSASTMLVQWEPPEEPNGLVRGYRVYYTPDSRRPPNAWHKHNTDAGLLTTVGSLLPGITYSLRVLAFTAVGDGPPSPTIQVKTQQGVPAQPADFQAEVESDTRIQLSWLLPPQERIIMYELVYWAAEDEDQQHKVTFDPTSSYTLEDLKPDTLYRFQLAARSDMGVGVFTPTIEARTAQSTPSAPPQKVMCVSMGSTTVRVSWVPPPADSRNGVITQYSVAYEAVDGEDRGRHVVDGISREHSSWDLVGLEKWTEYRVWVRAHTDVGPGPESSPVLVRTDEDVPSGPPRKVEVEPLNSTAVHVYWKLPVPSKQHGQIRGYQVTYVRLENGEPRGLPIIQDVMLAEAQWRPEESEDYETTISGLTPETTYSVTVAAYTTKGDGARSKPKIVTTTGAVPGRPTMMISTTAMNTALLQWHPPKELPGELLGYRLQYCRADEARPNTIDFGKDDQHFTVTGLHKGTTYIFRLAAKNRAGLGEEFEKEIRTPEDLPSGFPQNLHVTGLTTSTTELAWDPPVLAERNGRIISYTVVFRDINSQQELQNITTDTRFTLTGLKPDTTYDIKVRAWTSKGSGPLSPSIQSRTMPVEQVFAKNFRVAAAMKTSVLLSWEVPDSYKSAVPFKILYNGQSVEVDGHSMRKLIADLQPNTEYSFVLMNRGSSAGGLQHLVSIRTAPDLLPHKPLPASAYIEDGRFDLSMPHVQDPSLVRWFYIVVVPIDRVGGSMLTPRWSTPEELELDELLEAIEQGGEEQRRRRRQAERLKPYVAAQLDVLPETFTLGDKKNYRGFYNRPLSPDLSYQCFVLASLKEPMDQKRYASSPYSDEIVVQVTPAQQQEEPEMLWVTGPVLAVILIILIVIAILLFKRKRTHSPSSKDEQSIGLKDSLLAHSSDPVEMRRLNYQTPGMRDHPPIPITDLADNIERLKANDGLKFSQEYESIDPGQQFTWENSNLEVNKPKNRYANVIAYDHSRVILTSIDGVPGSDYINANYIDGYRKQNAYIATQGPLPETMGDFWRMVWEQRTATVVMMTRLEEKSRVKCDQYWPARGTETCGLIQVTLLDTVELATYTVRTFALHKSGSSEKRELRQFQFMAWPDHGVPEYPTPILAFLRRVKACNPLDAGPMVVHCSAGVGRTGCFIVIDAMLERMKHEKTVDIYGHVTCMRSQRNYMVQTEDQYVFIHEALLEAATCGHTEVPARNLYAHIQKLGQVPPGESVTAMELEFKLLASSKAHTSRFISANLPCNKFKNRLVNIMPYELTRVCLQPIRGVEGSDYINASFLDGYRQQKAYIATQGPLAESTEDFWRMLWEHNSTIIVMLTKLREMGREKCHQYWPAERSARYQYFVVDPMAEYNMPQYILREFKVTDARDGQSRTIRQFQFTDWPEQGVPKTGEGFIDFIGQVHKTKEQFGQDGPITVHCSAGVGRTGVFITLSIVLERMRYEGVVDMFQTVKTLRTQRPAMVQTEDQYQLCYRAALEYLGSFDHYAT

SMILES	IC50 [1] [µM]	inhibition [11] [%]	also measured
COc1cc(C(=O)O[C@@H]2OC[C@@H](OC(=O)c3cc(Br)c(O)c(OC)c3)[C@H](OC(=O)c3cc(Br)c(O)c(OC)c3)[C@H]2OC(=O)c2cc(Br)c(O)c(OC)c2)cc(Br)c1O	0.75		
O=C(OC[C@H]1OC(OC(=O)c2cc(O)c(O)c(Br)c2)[C@H](OC(=O)c2cc(O)c(O)c(Br)c2)[C@@H]1OC(=O)c1cc(O)c(O)c(Br)c1)c1cc(O)c(O)c(Br)c1 (stereo not given in full)	0.19	96.4	Activity (C2C12 [2]): Non-Toxic; Activity [3]: Active; Drug absorption (C2C12 (Mus musculus)): 74 pmol; Activity (C2C12 [4]): Non-Toxic; IC50 [5]: Not Active; inhibition [6]: Active; inhibition [7]: Active; inhibition [8]: Active; Drug uptake [9]: 36.9%; IC50 [10]: 15.9 µM; inhibition [12]: < 25%; Ratio IC50 (Homo sapiens): 32; inhibition [13]: Active; IC50 [14]: 5.94 µM
CC(C)(C)[Si](C)(C)Oc1cc(C(=O)OC[C@H]2OC(OC(=O)c3cc(Br)c(O[Si](C)(C)C(C)(C)C)c(O[Si](C)(C)C(C)(C)C)c3)[C@H](OC(=O)c3cc(Br)c(O[Si](C)(C)C(C)(C)C)c(O[Si](C)(C)C(C)(C)C)c3)[C@@H]2OC(=O)c2cc(Br)c(O[Si](C)(C)C(C)(C)C)c(O[Si](C)(C)C(C)(C)C)c2)cc(Br)c1O[Si](C)(C)C(C)(C)C (stereo not given in full)		43.6	
O=C(OC1OC[C@@H](OC(=O)c2ccc(O)c(O)c2)[C@H](OC(=O)c2ccc(O)c(O)c2)[C@H]1OC(=O)c1ccc(O)c(O)c1)c1ccc(O)c(O)c1 (stereo not given in full)	3		
O=C(OC[C@H]1OC(OC(=O)c2ccc(O)c(O)c2)[C@H](OC(=O)c2ccc(O)c(O)c2)[C@@H]1OC(=O)c1ccc(O)c(O)c1)c1ccc(O)c(O)c1 (stereo not given in full)	2.2		
COc1cc(C(=O)OC[C@H]2OC(OC(=O)c3cc(Br)c(OC)c(OC)c3)[C@H](OC(=O)c3cc(Br)c(OC)c(OC)c3)[C@@H]2OC(=O)c2cc(Br)c(OC)c(OC)c2)cc(Br)c1OC (stereo not given in full)	3.41		
CC(C)(C)[Si](C)(C)Oc1cc(C(=O)O)cc(Br)c1O[Si](C)(C)C(C)(C)C		24.2	
COc1cc(C(=O)OCC(COC(=O)c2cc(Br)c(OC)c(OC)c2)OC(=O)c2cc(Br)c(OC)c(OC)c2)cc(Br)c1OC	> 20		Activity [3]: inactive
COc1cc(C(=O)OC2OC[C@@H](OC(=O)c3cc(Br)c(OC)c(OC)c3)[C@H](OC(=O)c3cc(Br)c(OC)c(OC)c3)[C@H]2OC(=O)c2cc(Br)c(OC)c(OC)c2)cc(Br)c1OC (single isomer, unassigned)	1.11		Activity [3]: inactive
COc1cc(C(=O)OCCOC(=O)c2cc(Br)c(O)c(OC)c2)cc(Br)c1O	> 20		
CC(C)(C)[Si](C)(C)Oc1cc(C(=O)OCC(COC(=O)c2cc(Br)c(O[Si](C)(C)C(C)(C)C)c(O[Si](C)(C)C(C)(C)C)c2)OC(=O)c2cc(Br)c(O[Si](C)(C)C(C)(C)C)c(O[Si](C)(C)C(C)(C)C)c2)cc(Br)c1O[Si](C)(C)C(C)(C)C		12	
COc1cc(C(=O)OCCOC(=O)c2cc(Br)c(OC)c(OC)c2)cc(Br)c1OC	> 20		
O=C(OCC(COC(=O)c1cc(O)c(O)c(Br)c1)OC(=O)c1cc(O)c(O)c(Br)c1)c1cc(O)c(O)c(Br)c1	0.24	95.5	IC50 [5]: Not Active; IC50 [10]: 4.53 µM; inhibition [12]: < 25%; Ratio IC50 (Homo sapiens): 8; IC50 [14]: 1.98 µM
COc1cc(C(=O)OC[C@H]2OC(OC(=O)c3cc(Br)c(O)c(OC)c3)[C@H](OC(=O)c3cc(Br)c(O)c(OC)c3)[C@@H]2OC(=O)c2cc(Br)c(O)c(OC)c2)cc(Br)c1O (stereo not given in full)	1.5		
COc1cc(C(=O)OCC(COC(=O)c2cc(Br)c(O)c(OC)c2)OC(=O)c2cc(Br)c(O)c(OC)c2)cc(Br)c1O	8.45		
CC(C)(C)[Si](C)(C)Oc1cc(C(=O)OC2OC[C@@H](OC(=O)c3cc(Br)c(O[Si](C)(C)C(C)(C)C)c(O[Si](C)(C)C(C)(C)C)c3)[C@H](OC(=O)c3cc(Br)c(O[Si](C)(C)C(C)(C)C)c(O[Si](C)(C)C(C)(C)C)c3)[C@H]2OC(=O)c2cc(Br)c(O[Si](C)(C)C(C)(C)C)c(O[Si](C)(C)C(C)(C)C)c2)cc(Br)c1O[Si](C)(C)C(C)(C)C (stereo not given in full)		41.9	
O=C(OCCOC(=O)c1cc(O)c(O)c(Br)c1)c1cc(O)c(O)c(Br)c1		25	
O=C(O[C@@H]1OC[C@@H](OC(=O)c2cc(O)c(O)c(Br)c2)[C@H](OC(=O)c2cc(O)c(O)c(Br)c2)[C@H]1OC(=O)c1cc(O)c(O)c(Br)c1)c1cc(O)c(O)c(Br)c1	0.2	99	
O=C(OCC(COC(=O)c1ccc(O)c(O)c1)OC(=O)c1ccc(O)c(O)c1)c1ccc(O)c(O)c1	12.3		
CC(C)(C)[Si](C)(C)Oc1cc(C(=O)OCCOC(=O)c2cc(Br)c(O[Si](C)(C)C(C)(C)C)c(O[Si](C)(C)C(C)(C)C)c2)cc(Br)c1O[Si](C)(C)C(C)(C)C		32.8	
O=C(OCCOC(=O)c1ccc(O)c(O)c1)c1ccc(O)c(O)c1	> 20		
